From ChEMBL document CHEMBL1765070, “Structure-based design of potent and selective 3-phosphoinositide-dependent kinase-1 (PDK1) inhibitors” (J Med Chem, 2011)

Columns and labels:
[1] = target: Serine/threonine-protein kinase BRSK2 (Homo sapiens) (UniProt Q8IWQ3); test: Inhibition of human BRSK2 assessed as residual activity at 10 uM
[2] = system: K562; test: Antiproliferative activity against human K562 cells; type: functional, cell-based
[3] = target: Mitogen-activated protein kinase kinase kinase 5 (Homo sapiens, UniProt Q99683); test: Inhibition of ASK1
[4] = target: Ribosomal protein S6 kinase alpha-1 (Homo sapiens) (UniProt Q15418); test: Inhibition of human RSK1 assessed as residual activity at 10 uM
[5] = target: Ribosomal protein S6 kinase alpha-2 (Homo sapiens) (UniProt Q15349); test: Inhibition of human RSK3 assessed as residual activity at 10 uM
[6] = target: Serine/threonine-protein kinase Chk2 (Homo sapiens) (UniProt O96017); test: Inhibition of human CHK2 assessed as residual activity at 10 uM
[7] = system: Hepatocyte growth factor receptor (Homo sapiens), P08581 [D1246H]; test: Inhibition of human MET D1246H mutant assessed as residual activity at 10 uM
[8] = target: Rho-associated protein kinase 2 (Homo sapiens) (UniProt O75116); test: Inhibition of human ROCK2 assessed as residual activity at 10 uM
[9] = target: RAC-alpha serine/threonine-protein kinase (Homo sapiens, UniProt P31749); test: Inhibition of AKT1
[10] = target: T1, TGF-beta receptor type-1 (Homo sapiens, UniProt P36897); test: Inhibition of ALK5
T1 sequence (P36897 whole entry): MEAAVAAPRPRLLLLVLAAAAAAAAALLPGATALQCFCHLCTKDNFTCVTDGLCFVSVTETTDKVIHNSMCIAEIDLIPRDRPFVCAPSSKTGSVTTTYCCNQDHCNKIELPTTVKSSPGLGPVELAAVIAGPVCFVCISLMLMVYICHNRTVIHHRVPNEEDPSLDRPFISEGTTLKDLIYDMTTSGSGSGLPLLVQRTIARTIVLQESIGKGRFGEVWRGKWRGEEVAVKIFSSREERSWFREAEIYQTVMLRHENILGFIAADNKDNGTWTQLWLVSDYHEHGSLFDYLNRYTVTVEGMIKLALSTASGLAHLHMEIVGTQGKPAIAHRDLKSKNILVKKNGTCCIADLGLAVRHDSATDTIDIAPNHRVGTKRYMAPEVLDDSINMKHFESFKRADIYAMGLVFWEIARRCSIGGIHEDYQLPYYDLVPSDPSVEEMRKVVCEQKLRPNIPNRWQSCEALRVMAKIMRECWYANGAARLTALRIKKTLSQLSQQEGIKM

[11] = target: RAC-gamma serine/threonine-protein kinase (Homo sapiens) (UniProt Q9Y243); test: Inhibition of human PKBgamma assessed as residual activity at 10 uM
[12] = target: Serine/threonine-protein kinase 17A (Homo sapiens) (UniProt Q9UEE5); test: Inhibition of human DRAK1 assessed as residual activity at 10 uM
[13] = Cmax in SCID mouse xenografted with human OCI-AML-2 cells at 100 mg/kg, ip administered as a single dose by LC/MS/MS analysis; type: ADME, organism-based; set-up: dose 100 mg/kg, route intraperitoneal; conditions: in vivo
Method in brief: (§1)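 SCID mice with subcutaneous OCI-AML2 xenografts (~500-600 mm3) received a single 100 mg/kg ip dose in 1% DMSO, 20% PEG400, pH 4.2. hIGF-I was injected iv at 3 or 6 h, with blood and tumor taken 10 min after. Compound levels were measured by LC/MS/MS.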

[14] = system: Mus musculus; test: Inhibition of PDK1-mediated RSK phosphorylation at Ser221 residue in human OCI-AML-2 cells xenografted in SCID mouse at 100 mg/kg, ip after 6 hrs by LC/MS/MS analysis; conditions: OCI-AML2, ip, read-out: INH
[15] = target: Serine/threonine-protein kinase BRSK1 (Homo sapiens) (UniProt Q8TDC3); test: Inhibition of human BRSK1 assessed as residual activity at 10 uM
[16] = AUC in SCID mouse xenografted with human OCI-AML-2 cells at 100 mg/kg, ip administered as a single dose by LC/MS/MS analysis; type: ADME, organism-based; set-up: dose 100 mg/kg, route intraperitoneal; conditions: in vivo; method in brief: as §1
[17] = Antiproliferative activity against human F-36P cells; type: functional, cell-based
[18] = target: Ribosomal protein S6 kinase alpha-6 (Homo sapiens) (UniProt Q9UK32); test: Inhibition of human RSK4 assessed as residual activity at 10 uM
[19] = target: Vascular endothelial growth factor receptor 2 (Homo sapiens, UniProt P35968); test: Inhibition of VEGFR2
[20] = target: Tyrosine-protein kinase SYK (Homo sapiens, UniProt P43405); test: Inhibition of SYK
[21] = system: Hepatocyte growth factor receptor (Homo sapiens), P08581 [Y1248H]; test: Inhibition of human MET Y1248H assessed as residual activity at 10 uM
[22] = target: Death-associated protein kinase 3 (Homo sapiens) (UniProt O43293); test: Inhibition of human ZIPK assessed as residual activity at 10 uM
[23] = system: Mus musculus; test: Inhibition of PDK1-mediated AKT phosphorylation at Thr308 residue in human OCI-AML-2 cells xenografted in SCID mouse at 100 mg/kg, ip after 3 hrs by LC/MS/MS analysis; conditions: OCI-AML2, ip, read-out: INH
[24] = system: OCI-AML2; test: Antiproliferative activity against human OCI-AML2 cells; type: functional, cell-based
[25] = target: Ribosomal protein S6 kinase alpha-3 (Homo sapiens) (UniProt P51812); test: Inhibition of human RSK2 assessed as residual activity at 10 uM
[26] = target: cAMP-dependent protein kinase catalytic subunit PRKX (Homo sapiens) (UniProt P51817); test: Inhibition of human PrKX assessed as residual activity at 10 uM
[27] = target: Serine/threonine-protein kinase Sgk1 (Homo sapiens) (UniProt O00141); test: Inhibition of human SGK assessed as residual activity at 10 uM
[28] = target: Proto-oncogene tyrosine-protein kinase receptor Ret (Homo sapiens) (UniProt P07949); test: Inhibition of human RET assessed as residual activity at 10 uM
[29] = target: NUAK family SNF1-like kinase 1 (Homo sapiens) (UniProt O60285); test: Inhibition of human ARK5 assessed as residual activity at 10 uM
[30] = target: Rho-associated protein kinase 2 (Rattus norvegicus) (UniProt Q62868); test: Inhibition of rat ROCK2 assessed as residual activity at 10 uM
[31] = target: Phosphatidylinositol 4,5-bisphosphate 3-kinase catalytic subunit gamma isoform (Homo sapiens, UniProt P48736); test: Inhibition of PI3Kgamma
[32] = target: Serine/threonine-protein kinase Sgk2 (Homo sapiens) (UniProt Q9HBY8); test: Inhibition of human SGK2 assessed as residual activity at 10 uM
[33] = target: Ribosomal protein S6 kinase alpha-1 (Rattus norvegicus) (UniProt Q63531); test: Inhibition of rat RSK1 assessed as residual activity at 10 uM
[34] = Antiproliferative activity against human OCI-AML3 cells; type: functional, cell-based; conditions: OCI-AML-3
[35] = system: Mus musculus; test: Inhibition of PDK1-mediated RSK phosphorylation at Ser221 residue in human OCI-AML-2 cells xenografted in SCID mouse at 100 mg/kg, ip after 3 hrs by LC/MS/MS analysis; conditions: OCI-AML2, ip, read-out: INH
[36] = target: Serine/threonine-protein kinase NLK (Homo sapiens) (UniProt Q9UBE8); test: Inhibition of human NLK assessed as residual activity at 10 uM
[37] = target: Protein kinase C zeta type (Homo sapiens) (UniProt Q05513); test: Inhibition of human PKCzeta assessed as residual activity at 10 uM
[38] = system: HEL; test: Antiproliferative activity against human HEL 92.1.7 cells; type: functional, cell-based
[39] = target: Inhibitor of nuclear factor kappa-B kinase subunit alpha (Homo sapiens, UniProt O15111); test: Inhibition of IKK1
[40] = target: Glycogen synthase kinase-3 beta (Homo sapiens, UniProt P49841); test: Inhibition of GSK3B
[41] = target: 3-phosphoinositide-dependent protein kinase 1 (Homo sapiens) (UniProt O15530); test: Inhibition of human PDK1 assessed as residual activity at 10 uM
[42] = system: Mus musculus; test: Inhibition of PDK1-mediated AKT phosphorylation at Thr308 residue in human OCI-AML-2 cells xenografted in SCID mouse at 100 mg/kg, ip after 6 hrs by LC/MS/MS analysis; conditions: OCI-AML2, ip, read-out: INH

Chain of Mitogen-activated protein kinase kinase kinase 5 (Q99683 whole entry): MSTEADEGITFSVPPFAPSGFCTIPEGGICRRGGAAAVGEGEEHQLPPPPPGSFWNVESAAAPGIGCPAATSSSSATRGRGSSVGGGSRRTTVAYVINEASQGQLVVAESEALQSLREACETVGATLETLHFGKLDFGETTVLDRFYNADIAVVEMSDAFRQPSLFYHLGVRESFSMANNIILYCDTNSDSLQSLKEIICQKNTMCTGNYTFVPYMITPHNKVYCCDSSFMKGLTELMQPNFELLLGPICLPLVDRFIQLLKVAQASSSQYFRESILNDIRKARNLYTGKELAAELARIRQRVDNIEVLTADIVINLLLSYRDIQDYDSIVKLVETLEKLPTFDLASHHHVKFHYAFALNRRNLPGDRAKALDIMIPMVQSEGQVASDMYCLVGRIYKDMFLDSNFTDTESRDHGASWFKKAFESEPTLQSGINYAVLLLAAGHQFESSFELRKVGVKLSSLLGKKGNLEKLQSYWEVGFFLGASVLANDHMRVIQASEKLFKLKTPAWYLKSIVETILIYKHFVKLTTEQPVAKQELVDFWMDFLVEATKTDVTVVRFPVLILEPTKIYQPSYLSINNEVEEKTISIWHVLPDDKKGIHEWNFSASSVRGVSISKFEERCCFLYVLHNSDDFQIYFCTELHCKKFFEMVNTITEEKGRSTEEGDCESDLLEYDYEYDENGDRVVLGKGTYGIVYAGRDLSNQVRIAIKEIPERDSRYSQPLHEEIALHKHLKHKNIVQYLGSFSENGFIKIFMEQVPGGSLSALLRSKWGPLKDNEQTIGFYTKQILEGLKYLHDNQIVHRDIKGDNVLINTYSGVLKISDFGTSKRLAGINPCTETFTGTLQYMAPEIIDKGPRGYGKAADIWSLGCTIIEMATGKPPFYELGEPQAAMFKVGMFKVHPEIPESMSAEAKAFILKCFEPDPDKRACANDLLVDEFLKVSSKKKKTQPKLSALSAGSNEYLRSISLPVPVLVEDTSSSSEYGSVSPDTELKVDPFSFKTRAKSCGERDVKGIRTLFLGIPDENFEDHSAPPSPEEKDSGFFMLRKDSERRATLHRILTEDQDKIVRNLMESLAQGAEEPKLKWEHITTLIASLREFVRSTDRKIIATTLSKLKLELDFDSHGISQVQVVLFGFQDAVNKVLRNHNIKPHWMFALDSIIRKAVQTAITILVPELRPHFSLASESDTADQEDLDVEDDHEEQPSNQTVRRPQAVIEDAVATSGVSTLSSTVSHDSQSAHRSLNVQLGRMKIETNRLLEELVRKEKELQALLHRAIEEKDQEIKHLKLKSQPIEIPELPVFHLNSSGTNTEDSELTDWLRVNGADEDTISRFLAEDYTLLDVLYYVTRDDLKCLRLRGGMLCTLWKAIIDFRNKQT
Chain of Protein kinase C zeta type (Homo sapiens) (Q05513 whole entry, looked up): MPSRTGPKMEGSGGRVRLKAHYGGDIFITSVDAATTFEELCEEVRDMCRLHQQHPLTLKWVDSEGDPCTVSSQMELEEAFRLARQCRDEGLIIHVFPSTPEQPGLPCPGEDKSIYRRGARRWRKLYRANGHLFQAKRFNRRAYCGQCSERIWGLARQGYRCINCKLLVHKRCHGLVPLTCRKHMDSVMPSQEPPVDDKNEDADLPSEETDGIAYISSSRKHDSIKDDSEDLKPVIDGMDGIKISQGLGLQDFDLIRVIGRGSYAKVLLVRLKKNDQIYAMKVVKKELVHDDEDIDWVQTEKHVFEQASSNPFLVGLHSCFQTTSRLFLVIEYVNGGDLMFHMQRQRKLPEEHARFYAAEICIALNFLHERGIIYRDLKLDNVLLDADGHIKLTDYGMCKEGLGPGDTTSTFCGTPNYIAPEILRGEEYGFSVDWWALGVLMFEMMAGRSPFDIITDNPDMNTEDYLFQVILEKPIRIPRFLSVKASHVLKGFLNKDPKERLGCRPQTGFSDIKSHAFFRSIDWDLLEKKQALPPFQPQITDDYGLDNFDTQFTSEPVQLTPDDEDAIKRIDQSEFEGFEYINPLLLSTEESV
Chain of RAC-gamma serine/threonine-protein kinase (Homo sapiens) (Q9Y243 whole entry): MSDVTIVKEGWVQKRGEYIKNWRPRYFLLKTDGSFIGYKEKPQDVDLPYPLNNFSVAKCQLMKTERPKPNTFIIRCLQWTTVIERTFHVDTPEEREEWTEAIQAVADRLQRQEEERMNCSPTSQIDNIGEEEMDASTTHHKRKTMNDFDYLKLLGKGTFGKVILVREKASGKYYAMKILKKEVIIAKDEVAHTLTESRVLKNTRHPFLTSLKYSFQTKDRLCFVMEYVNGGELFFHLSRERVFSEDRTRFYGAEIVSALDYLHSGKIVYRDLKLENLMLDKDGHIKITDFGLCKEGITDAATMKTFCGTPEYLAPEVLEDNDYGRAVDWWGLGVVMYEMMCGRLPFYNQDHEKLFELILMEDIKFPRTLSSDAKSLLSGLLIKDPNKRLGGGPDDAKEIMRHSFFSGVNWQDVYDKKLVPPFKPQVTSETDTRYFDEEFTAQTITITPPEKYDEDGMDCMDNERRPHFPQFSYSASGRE
Chain of Serine/threonine-protein kinase BRSK2 (Homo sapiens) (Q8IWQ3 whole entry): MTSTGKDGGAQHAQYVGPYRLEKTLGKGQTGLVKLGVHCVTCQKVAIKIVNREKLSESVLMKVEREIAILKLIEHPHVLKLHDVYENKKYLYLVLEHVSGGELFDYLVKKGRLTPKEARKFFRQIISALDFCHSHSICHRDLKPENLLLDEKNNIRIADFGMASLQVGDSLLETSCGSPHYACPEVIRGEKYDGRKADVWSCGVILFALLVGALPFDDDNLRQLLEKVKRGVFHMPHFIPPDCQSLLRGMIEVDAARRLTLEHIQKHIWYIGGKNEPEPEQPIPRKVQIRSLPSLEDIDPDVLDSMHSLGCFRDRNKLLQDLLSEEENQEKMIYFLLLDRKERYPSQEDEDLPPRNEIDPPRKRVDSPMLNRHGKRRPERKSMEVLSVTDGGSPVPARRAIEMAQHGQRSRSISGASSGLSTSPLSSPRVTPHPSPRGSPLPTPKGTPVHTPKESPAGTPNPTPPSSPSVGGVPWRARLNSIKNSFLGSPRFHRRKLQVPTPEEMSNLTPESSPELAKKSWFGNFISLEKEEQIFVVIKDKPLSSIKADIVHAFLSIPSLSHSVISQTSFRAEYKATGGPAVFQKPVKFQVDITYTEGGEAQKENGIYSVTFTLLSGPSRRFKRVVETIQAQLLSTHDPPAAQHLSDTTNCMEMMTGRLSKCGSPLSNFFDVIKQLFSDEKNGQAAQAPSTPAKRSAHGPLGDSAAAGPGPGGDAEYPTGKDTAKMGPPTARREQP
Chain of Proto-oncogene tyrosine-protein kinase receptor Ret (Homo sapiens) (P07949 whole entry): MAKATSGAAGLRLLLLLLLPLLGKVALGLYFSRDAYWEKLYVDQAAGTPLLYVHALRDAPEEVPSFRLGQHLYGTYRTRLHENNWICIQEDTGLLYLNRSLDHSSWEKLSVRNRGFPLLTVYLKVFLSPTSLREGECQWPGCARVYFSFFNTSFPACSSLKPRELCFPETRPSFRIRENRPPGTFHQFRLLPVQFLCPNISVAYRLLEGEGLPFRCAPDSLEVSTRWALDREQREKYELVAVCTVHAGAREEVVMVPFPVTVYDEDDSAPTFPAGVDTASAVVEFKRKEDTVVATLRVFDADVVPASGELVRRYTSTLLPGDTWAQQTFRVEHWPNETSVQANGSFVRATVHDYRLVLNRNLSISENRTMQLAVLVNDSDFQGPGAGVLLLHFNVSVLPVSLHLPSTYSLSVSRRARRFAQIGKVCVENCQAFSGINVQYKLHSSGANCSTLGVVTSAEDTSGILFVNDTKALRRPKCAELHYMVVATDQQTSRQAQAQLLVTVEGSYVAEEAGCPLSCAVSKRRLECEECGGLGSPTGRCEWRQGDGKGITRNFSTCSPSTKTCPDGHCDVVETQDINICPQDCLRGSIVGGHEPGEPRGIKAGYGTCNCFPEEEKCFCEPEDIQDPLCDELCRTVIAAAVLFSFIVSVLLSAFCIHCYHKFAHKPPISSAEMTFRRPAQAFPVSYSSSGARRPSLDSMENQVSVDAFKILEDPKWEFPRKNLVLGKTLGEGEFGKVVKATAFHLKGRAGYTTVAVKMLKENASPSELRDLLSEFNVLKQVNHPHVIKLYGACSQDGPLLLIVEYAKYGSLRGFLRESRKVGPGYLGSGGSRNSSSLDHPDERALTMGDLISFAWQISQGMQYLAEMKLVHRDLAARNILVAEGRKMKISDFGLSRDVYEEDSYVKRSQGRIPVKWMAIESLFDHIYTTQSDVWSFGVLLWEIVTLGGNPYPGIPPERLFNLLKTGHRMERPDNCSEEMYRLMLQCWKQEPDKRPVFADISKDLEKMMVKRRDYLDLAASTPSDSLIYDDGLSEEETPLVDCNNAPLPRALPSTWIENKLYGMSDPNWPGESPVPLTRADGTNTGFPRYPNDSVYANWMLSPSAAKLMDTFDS
Chain of Ribosomal protein S6 kinase alpha-6 (Homo sapiens) (Q9UK32 whole entry): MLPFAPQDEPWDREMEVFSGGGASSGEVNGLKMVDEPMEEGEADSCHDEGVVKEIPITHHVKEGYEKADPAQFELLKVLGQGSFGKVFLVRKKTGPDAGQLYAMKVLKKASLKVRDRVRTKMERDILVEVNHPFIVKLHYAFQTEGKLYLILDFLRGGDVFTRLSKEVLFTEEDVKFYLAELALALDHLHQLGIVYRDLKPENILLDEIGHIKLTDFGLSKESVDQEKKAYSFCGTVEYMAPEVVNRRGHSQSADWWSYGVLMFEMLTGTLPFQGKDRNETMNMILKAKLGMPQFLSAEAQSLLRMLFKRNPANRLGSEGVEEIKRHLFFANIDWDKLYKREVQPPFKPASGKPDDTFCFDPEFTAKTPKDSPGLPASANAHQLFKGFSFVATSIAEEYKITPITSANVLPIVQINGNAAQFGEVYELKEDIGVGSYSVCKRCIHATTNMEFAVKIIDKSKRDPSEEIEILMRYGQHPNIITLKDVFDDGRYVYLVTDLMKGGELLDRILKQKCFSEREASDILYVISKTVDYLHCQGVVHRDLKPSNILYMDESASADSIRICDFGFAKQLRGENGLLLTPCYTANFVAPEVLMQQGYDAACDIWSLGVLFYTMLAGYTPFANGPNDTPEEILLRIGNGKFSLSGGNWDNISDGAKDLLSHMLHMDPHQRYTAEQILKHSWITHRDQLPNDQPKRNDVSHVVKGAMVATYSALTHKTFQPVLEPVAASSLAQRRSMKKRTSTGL

For `CNc1nc(-c2ccc3c(N)n[nH]c3c2)cc(N2C[C@@H](C(=O)NC3CCCCC3)CC[C@H]2C)n1`, the Activity [1] was 44%, the IC50 [2] was 18 µM and the IC50 [3] was > 27.5 µM. It also gave an Activity [4] of 46%, an Activity [5] of 14% and an Activity [6] of 29%. For the same compound, the Activity [7] was 43%, the Activity [8] was 26% and the IC50 [9] was > 10 µM. For the same compound, the IC50 ([10]; read-out: IC50) was > 10 µM, the IC50 ([10]; read-out: pIC50 (converted)) was > 10 µM and the Activity [11] was 22%. It also gave an Activity [12] of 23%, a Cmax [13] of 4510 ng/mL and an inhibition in vivo at 100 mg/kg [14] of 71%. For the same compound, the Activity [15] was 33%, the AUC [16] was 31400 ng·h/mL and the IC50 [17] was 280 nM. For the same compound, the Activity [18] was 12%, the IC50 [19] was > 10 µM and the IC50 [20] was > 25.1 µM. For the same compound, the Activity [21] was 49%, the Activity [22] was 21% and the inhibition in vivo at 100 mg/kg [23] was 58%. It also gave an IC50 [24] of 350 nM, an Activity [25] of 28% and an Activity [26] of 4%. It also gave an Activity [27] of 13%, an Activity [28] of 46% and an Activity [29] of 16%. The Activity [30] was 17%, the IC50 [31] was 25.1 µM and the Activity [32] was -2%. For the same compound, the Activity [33] was 34%, the IC50 [34] was 520 nM and the inhibition in vivo at 100 mg/kg [35] was 57%. The Activity [36] was 38%, the Activity [37] was 29% and the IC50 [38] was > 30 µM. The IC50 [39] was > 25.1 µM, the IC50 [40] was > 25.1 µM and the Activity [41] was 0%. It also gave an inhibition in vivo at 100 mg/kg [42] of 29%.
